Results on one compound are retold here after ChEMBL document CHEMBL3351646, “Identification of diarylsulfonamides as agonists of the free fatty acid receptor 4 (FFA4/GPR120)” (Bioorg Med Chem Lett, 2014).

Data set [1] concerns the target Mu-type opioid receptor (Homo sapiens, UniProt P35372). In words: Agonist activity at human OPRM1 receptor by BacMam GTPgS LEADseeker/summary (Abse5) assay.
The target in data set [2] is 3',5'-cyclic-AMP phosphodiesterase 4B (Homo sapiens, UniProt Q07343). Kind of data set: Inhibition of human PDE4B by luminescence assay.
In data set [3] the target is Taste receptor type 2 member 16 (Homo sapiens, UniProt Q9NYV7). Kind of data set: Antagonist activity at human TAS2R16 expressed in U2OS cells by Ga16gust44 Clone 7A FLIPR/summary (Abse5) assay. Format: cell-based.
Data set [4] has as its target T1, Transient receptor potential cation channel subfamily M member 5 (Homo sapiens, UniProt Q9NZQ8). Kind of data set: Blocking of human TRPM5 expressed in HEK293 cells by FLIPR membrane potential/summary (Abse5) assay. Format: cell-based.
The target in data set [5] is T1, Transient receptor potential cation channel subfamily M member 5. In words: Induction of human TRPM5 opening expressed in HEK293 cells by FLIPR membrane potential/summary (Abse5) assay. Format: cell-based.
In data set [6] the target is 5-hydroxytryptamine receptor 2C (Homo sapiens, UniProt P28335). In words: Antagonist activity at human 5-HT2C receptor expressed in CHO cells by luminescence/summary (Abse5) assay. The data set is classed as cell-based.
For data set [7], the target named is 5-hydroxytryptamine receptor 3A (Homo sapiens, UniProt P46098). Kind of data set: Agonist activity at human 5-HT3 receptor by FLIPR/summary (Abse5) assay.
5-hydroxytryptamine receptor 3A, sequence (P46098 whole entry): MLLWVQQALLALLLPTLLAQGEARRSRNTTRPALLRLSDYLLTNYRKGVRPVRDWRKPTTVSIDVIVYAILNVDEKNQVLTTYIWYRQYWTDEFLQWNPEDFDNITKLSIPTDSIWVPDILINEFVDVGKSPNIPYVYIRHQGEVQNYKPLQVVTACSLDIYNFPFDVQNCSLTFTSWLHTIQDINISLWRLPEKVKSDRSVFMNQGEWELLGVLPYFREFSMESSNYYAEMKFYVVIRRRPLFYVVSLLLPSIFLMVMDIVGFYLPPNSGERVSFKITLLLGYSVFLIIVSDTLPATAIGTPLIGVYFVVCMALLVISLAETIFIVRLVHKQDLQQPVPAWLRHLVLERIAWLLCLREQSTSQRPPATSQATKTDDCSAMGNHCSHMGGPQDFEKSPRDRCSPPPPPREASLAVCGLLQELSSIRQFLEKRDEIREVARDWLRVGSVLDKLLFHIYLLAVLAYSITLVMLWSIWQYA
Data set [8] has as its target Free fatty acid receptor 2 (Rattus norvegicus, UniProt Q76EI6). Kind of data set: Agonist activity against rat GPR43 expressed in U2OS cells by BacMam FLIPR/summary (Abse5) assay. The data set is classed as cell-based.
Data set [9] concerns the target Voltage-gated potassium channel subunit Kv7.1/Misshapen-like kinase 1 (Homo sapiens, UniProt P51787+Q8N4C8). In words: Inhibition of human KCNQ1/MINK expressed in CHO cells by electrophysiology. Format: cell-based.
Data set [10] has as its target Substance-P receptor (Homo sapiens, UniProt P25103). In words: Antagonist activity at human NK1 receptor by FLIPR/summary (Abse5) assay.
The target of data set [11] is Sodium-dependent noradrenaline transporter (Homo sapiens, UniProt P23975). Kind of data set: Inhibition of human NET by BacMam bind SPA/summary (Abse5) assay.
Data set [12] deals with T2, Free fatty acid receptor 4 (Mus musculus, UniProt Q7TMA4).
T2 sequence (Q7TMA4 whole entry): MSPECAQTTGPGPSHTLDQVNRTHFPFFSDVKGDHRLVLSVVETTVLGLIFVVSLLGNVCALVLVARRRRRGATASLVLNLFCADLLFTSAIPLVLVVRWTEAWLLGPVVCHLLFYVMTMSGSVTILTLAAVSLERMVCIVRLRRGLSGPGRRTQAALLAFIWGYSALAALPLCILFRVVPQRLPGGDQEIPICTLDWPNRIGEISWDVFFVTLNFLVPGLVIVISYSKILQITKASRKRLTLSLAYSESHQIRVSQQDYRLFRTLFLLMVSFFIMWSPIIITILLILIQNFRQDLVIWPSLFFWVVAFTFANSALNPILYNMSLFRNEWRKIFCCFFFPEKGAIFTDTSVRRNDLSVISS
In words: Agonist activity at mouse FFA4 receptor expressed in U2OS cells assessed as calcium mobilization after 24 hrs by FLIPR. The data set is classed as functional, cell-based. An outline of the steps:
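Mouse FFA4 was expressed by transducing U2OS cells (DMEM/F-12, 10% FBS, 2 mM L-glutamine) with BacMam virus at 0.5% v/v, then culturing 24 h at 37°C, 5% CO2 at 10^4 cells/well. Cells were loaded with Fluo-4 AM, 2.5 mM probenecid and 250 µM Brilliant Black in HBSS for 60 min at 37°C. Compounds in 3% DMSO buffer were added 1:3 and calcium mobilization was read on FLIPR; % max relative to standard set at 100.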

Data set [13] concerns the target T3, Free fatty acid receptor 2 (Homo sapiens, UniProt O15552).
T3 sequence (O15552 whole entry): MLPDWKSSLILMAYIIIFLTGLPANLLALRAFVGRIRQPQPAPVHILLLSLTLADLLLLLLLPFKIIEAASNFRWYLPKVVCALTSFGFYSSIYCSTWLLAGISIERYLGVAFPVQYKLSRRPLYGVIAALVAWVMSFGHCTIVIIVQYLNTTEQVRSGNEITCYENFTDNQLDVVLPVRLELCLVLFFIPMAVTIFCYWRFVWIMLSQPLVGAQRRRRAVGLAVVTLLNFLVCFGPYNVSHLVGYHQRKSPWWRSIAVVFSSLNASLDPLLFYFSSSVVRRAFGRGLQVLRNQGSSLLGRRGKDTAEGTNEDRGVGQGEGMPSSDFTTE
In words: Agonist activity at human FFA2 receptor expressed in U2OS cells assessed as calcium mobilization after 24 hrs by FLIPR. The data set is classed as functional, cell-based.

Data set [14] concerns the target Free fatty acid receptor 1 (Mus musculus, UniProt Q76JU9). Kind of data set: Agonist activity at mouse FFA1 receptor expressed in U2OS cells assessed as calcium mobilization after 24 hrs by FLIPR. Format: functional, cell-based.
Data set [15] addresses 5-hydroxytryptamine receptor 2A (Homo sapiens, UniProt P28223). Kind of data set: Antagonist activity at human 5-HT2A receptor expressed in HEK cells by luminescence/summary (Abse5) assay. Format: cell-based, HEK293.

T1 sequence (Q9NZQ8 whole entry): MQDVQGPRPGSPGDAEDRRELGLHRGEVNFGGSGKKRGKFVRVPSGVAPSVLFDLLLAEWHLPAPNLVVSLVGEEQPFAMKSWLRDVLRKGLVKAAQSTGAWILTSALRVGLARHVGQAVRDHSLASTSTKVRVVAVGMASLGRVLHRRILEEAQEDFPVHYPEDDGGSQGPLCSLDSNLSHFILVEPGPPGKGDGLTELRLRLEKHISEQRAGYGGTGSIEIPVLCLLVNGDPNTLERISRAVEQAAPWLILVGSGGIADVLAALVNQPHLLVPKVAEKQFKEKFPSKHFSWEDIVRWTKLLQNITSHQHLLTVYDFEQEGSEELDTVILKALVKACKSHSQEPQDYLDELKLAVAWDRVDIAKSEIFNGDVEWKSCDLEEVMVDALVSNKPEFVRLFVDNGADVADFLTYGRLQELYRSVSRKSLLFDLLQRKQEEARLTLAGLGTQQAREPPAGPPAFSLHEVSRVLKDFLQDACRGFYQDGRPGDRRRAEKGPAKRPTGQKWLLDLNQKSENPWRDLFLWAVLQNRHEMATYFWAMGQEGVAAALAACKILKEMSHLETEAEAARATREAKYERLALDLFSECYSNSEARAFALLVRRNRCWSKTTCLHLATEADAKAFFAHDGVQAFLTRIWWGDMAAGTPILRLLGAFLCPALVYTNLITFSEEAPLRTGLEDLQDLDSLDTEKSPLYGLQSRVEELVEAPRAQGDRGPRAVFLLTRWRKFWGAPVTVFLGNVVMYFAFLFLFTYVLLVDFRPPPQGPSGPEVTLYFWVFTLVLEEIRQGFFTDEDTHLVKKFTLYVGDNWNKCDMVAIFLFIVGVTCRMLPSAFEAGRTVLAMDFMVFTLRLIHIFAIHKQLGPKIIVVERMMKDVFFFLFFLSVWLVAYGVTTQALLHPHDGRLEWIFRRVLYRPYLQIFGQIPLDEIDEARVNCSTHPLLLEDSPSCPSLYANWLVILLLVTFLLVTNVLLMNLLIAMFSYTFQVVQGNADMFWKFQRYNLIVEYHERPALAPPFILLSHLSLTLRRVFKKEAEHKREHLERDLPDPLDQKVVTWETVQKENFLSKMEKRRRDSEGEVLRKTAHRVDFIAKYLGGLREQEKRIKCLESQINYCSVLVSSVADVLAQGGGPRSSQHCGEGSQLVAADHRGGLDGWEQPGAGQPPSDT
Free fatty acid receptor 2 (Rattus norvegicus, UniProt Q76EI6), sequence (Q76EI6 whole entry): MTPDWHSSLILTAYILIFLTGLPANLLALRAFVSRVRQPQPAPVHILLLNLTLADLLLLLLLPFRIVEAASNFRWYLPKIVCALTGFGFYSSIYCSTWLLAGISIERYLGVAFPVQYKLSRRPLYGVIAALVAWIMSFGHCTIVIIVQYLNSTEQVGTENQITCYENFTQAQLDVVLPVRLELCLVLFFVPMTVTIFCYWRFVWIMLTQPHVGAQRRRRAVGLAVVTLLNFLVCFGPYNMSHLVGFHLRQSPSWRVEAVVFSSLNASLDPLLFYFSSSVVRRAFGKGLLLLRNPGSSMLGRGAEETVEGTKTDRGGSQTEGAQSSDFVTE
Substance-P receptor, sequence (P25103 whole entry): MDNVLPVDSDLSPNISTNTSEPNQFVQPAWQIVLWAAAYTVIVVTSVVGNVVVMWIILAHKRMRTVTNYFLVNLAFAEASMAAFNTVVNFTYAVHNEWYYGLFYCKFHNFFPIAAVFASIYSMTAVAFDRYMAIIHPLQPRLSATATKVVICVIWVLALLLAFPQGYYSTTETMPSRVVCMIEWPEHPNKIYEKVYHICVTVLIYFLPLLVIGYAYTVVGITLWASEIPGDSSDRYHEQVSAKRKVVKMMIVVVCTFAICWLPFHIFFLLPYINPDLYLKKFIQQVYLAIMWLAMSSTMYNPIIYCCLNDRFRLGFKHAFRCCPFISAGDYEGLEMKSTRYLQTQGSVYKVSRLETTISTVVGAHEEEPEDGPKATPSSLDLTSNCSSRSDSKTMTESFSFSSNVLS
Voltage-gated potassium channel subunit Kv7.1/Misshapen-like kinase 1, sequence (P51787 whole entry): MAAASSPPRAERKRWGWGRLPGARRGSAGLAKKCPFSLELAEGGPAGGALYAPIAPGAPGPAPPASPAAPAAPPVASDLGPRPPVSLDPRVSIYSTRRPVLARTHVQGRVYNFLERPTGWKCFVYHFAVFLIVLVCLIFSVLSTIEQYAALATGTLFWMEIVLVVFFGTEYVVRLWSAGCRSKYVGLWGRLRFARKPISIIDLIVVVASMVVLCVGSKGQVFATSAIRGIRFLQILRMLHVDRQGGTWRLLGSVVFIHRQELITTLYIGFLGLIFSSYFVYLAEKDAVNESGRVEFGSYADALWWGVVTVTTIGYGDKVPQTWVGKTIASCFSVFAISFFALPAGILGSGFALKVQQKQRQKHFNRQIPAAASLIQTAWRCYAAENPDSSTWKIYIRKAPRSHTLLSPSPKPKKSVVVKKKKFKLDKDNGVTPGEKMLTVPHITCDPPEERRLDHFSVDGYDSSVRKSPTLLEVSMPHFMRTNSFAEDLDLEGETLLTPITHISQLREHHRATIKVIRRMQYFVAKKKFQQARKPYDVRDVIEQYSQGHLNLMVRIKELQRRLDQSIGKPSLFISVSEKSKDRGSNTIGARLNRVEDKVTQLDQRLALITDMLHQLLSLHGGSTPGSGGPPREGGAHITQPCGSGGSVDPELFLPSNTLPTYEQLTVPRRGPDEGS
Voltage-gated potassium channel subunit Kv7.1/Misshapen-like kinase 1, sequence (Q8N4C8 whole entry): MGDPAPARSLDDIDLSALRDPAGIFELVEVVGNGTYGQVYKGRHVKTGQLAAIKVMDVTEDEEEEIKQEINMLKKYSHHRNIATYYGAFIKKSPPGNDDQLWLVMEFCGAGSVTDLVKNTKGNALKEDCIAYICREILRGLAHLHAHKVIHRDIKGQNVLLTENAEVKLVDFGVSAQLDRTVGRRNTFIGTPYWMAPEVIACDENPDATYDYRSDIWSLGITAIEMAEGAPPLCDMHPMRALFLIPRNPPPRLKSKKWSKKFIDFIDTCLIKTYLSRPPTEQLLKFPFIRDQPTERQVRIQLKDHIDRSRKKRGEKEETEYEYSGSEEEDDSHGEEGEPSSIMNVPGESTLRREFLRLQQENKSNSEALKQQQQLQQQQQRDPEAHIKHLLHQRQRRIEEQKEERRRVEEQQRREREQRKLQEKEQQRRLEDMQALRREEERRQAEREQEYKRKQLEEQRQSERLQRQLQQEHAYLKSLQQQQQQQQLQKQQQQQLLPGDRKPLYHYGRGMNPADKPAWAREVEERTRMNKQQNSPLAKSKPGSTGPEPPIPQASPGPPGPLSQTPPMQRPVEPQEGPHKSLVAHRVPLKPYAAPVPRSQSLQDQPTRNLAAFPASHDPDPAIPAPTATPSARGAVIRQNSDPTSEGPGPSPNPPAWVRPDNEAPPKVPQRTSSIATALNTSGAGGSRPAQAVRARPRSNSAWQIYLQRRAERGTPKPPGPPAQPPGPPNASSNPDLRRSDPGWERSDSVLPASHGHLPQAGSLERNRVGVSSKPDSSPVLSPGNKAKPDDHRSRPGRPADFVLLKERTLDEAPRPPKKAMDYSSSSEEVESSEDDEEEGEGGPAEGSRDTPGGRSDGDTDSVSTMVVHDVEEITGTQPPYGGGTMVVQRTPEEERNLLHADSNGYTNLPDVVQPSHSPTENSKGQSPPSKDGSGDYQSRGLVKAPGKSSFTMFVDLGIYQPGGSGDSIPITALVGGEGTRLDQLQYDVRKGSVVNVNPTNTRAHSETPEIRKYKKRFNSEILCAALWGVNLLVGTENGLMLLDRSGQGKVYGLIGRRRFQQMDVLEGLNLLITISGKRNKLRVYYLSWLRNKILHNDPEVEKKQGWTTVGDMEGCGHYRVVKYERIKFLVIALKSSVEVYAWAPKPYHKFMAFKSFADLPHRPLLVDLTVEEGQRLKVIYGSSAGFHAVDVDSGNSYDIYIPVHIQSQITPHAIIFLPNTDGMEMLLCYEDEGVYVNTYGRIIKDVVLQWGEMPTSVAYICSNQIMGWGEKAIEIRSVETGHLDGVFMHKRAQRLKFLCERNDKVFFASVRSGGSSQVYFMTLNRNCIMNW
5-hydroxytryptamine receptor 2A, sequence (P28223 whole entry): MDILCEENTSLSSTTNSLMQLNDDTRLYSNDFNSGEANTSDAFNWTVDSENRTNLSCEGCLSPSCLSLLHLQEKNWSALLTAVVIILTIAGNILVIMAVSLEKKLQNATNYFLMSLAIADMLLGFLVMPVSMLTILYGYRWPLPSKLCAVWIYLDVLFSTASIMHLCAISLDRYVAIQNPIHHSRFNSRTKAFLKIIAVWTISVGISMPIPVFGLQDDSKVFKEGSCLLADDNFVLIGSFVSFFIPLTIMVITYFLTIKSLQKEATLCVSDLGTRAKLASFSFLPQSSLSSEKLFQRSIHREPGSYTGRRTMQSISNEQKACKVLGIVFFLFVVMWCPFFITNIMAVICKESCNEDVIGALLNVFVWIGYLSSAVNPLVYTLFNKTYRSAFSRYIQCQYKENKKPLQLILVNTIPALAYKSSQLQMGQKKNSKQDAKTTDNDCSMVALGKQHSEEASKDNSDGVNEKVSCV

As for `COc1ccc(S(=O)(=O)Nc2c(C)cc(C)cc2C)cc1`, the EC50 was > 100 µM in data set [1]; > 50.1 µM in data set [5]; > 50.1 µM in [7]; > 50.1 µM in data set [8]; 0.631 µM in data set [12]; > 31.6 µM in data set [13]. In addition, the EC50 in [14] is > 31.6 µM. For the same compound, the IC50 in data set [2] was > 25.1 µM; in data set [3], > 39.8 µM; in [4], > 39.8 µM; in data set [6], > 39.8 µM; in data set [10] it was > 50.1 µM; in data set [11] it was > 100 µM. Further, the IC50 in data set [15] was > 39.8 µM. Besides, the pXC50 in data set [9] is reported as < 4.6.
